In ChEMBL document CHEMBL1154319, “Further studies on the chemistry of the flustra alkaloids from the bryozoan Flustra foliacea” (2009):
Calls of active or inactive are those of the source. No cut-off for these calls is given here.

Experiments:
[1] = tested on: Cyberlindnera jadinii; experiment: Antifungal activity against Candida utilis ATCC 9950 at 0.9 mol by disk diffusion method; assay type: functional, organism-based
In short: (§1)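 Compound dissolved in MeOH, applied to a 6 mm filter-paper disk and air-dried. Disk placed on an agar plate overgrown with the test organism. Growth-inhibition zone measured from the outer edge of the disk.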

[2] = tested on: Micrococcus luteus; experiment: Antibacterial activity against Micrococcus luteus ATCC 49732 at 0.9 mol by disk diffusion method; assay type: functional, organism-based; in short: as §1
[3] = tested on: Saccharomyces cerevisiae; experiment: Antifungal activity against Saccharomyces cerevisiae ATCC 9763 at 0.9 mol by disk diffusion method; assay type: functional, organism-based; in short: as §1
[4] = tested on: Escherichia coli; experiment: Antibacterial activity against Escherichia coli ATCC 11775 at 0.9 mol by disk diffusion method; assay type: functional, organism-based; in short: as §1
[5] = tested on: Saccharomyces cerevisiae; experiment: Antifungal activity against Saccharomyces cerevisiae ATCC 9763 at 0.7 mol by disk diffusion method; assay type: functional, organism-based; in short: as §1
[6] = tested on: Micrococcus luteus; experiment: Antibacterial activity against Micrococcus luteus ATCC 49732 at 0.7 mol by disk diffusion method; assay type: functional, organism-based; in short: as §1
[7] = tested on: Cyberlindnera jadinii; experiment: Antifungal activity against Candida utilis ATCC 9950 at 0.7 mol by disk diffusion method; assay type: functional, organism-based; in short: as §1
[8] = tested on: Escherichia coli; experiment: Antibacterial activity against Escherichia coli ATCC 11775 at 0.7 mol by disk diffusion method; assay type: functional, organism-based; in short: as §1
[9] = tested on: Escherichia coli; experiment: Antibacterial activity against Escherichia coli ATCC 11775 at 1.3 mol by disk diffusion method; assay type: functional; in short: as §1
[10] = tested on: Cyberlindnera jadinii; experiment: Antifungal activity against Candida utilis ATCC 9950 at 1.3 mol by disk diffusion method; assay type: functional; in short: as §1
[11] = tested on: Micrococcus luteus; experiment: Antibacterial activity against Micrococcus luteus ATCC 49732 at 1.3 mol by disk diffusion method; assay type: functional; in short: as §1
[12] = tested on: Saccharomyces cerevisiae; experiment: Antifungal activity against Saccharomyces cerevisiae ATCC 9763 at 1.3 mol by disk diffusion method; assay type: functional; in short: as §1
[13] = tested on: Cyberlindnera jadinii; experiment: Antifungal activity against Candida utilis ATCC 9950 at 1.4 mol by disk diffusion method; assay type: functional; in short: as §1
[14] = tested on: Escherichia coli; experiment: Antibacterial activity against Escherichia coli ATCC 11775 at 1.5 mol by disk diffusion method; assay type: functional; in short: as §1
[15] = tested on: Micrococcus luteus; experiment: Antibacterial activity against Micrococcus luteus ATCC 49732 at 1.5 mol by disk diffusion method; assay type: functional; in short: as §1
[16] = tested on: Saccharomyces cerevisiae; experiment: Antifungal activity against Saccharomyces cerevisiae ATCC 9763 at 1.5 mol by disk diffusion method; assay type: functional; in short: as §1
[17] = tested on: Cyberlindnera jadinii; experiment: Antifungal activity against Candida utilis ATCC 9950 at 1.5 mol by disk diffusion method; assay type: functional; in short: as §1
[18] = tested on: Cyberlindnera jadinii; experiment: Antifungal activity against Candida utilis ATCC 9950 at 1.2 mol by disk diffusion method; assay type: functional; in short: as §1
[19] = tested on: Micrococcus luteus; experiment: Antibacterial activity against Micrococcus luteus ATCC 49732 at 1.2 mol by disk diffusion method; assay type: functional; in short: as §1
[20] = tested on: Escherichia coli; experiment: Antibacterial activity against Escherichia coli ATCC 11775 at 1.2 mol by disk diffusion method; assay type: functional; in short: as §1
[21] = tested on: Saccharomyces cerevisiae; experiment: Antifungal activity against Saccharomyces cerevisiae ATCC 9763 at 1.2 mol by disk diffusion method; assay type: functional; in short: as §1

C=CC(C)(C)[C@@]12CCN(C)[C@@H]1N(CN1c3cc(Br)ccc3[C@]3(C(C)(C)C=C)CCN(C)[C@H]13)c1cc(Br)ccc12
inhibition zone (IZ) [1]: inactive | inhibition zone (IZ) [2]: inactive | inhibition zone (IZ) [3]: inactive | inhibition zone (IZ) [4]: inactive

C=CC(C)(C)[C@@]12CCN(C)[C@@H]1N(Cc1cc(Br)c3c(c1O)[C@]1(C/C=C(\C)CCC=C(C)C)CCN(C)[C@@H]1N3)c1cc(Br)ccc12
inhibition zone (IZ) [5]: inactive | inhibition zone (IZ) [6]: inactive | inhibition zone (IZ) [7]: inactive | inhibition zone (IZ) [8]: inactive

CC(C)=CCC/C(C)=C/C[C@@]12CCN(C)[C@@H]1Nc1cccc(O)c12 [DEBROMOFLUSTRAMINE H]
inhibition zone (IZ) [9]: 22 mm | inhibition zone (IZ) [10]: 28 mm | inhibition zone (IZ) [11]: 23 mm | inhibition zone (IZ) [12]: 16 mm

C=CC(C)(C)[C@@]12CCN(C)[C@@H]1N(C(C)=O)c1cc(Br)ccc12 [FLUSTRAMINE F]
inhibition zone (IZ) [13]: 18 mm

CC(C)=CC[C@@]12CCN(C)[C@@H]1Nc1c(Br)ccc(O)c12 [FLUSTRAMINE I]
inhibition zone (IZ) [14]: 25 mm | inhibition zone (IZ) [15]: 29 mm | inhibition zone (IZ) [16]: 15 mm | inhibition zone (IZ) [17]: 29 mm

CC(C)=CCc1cc(Br)c2c(c1O)[C@]1(CC=C(C)C)CCN(C)[C@@H]1N2 [FLUSTRAMINE L]
inhibition zone (IZ) [18]: 30 mm | inhibition zone (IZ) [19]: 25 mm | inhibition zone (IZ) [20]: 24 mm | inhibition zone (IZ) [21]: 20 mm
